“And” between values parts separate entries of the source, which are not always exact repeats. Identical values can stand only once.
Tests used:
[1] = biological target: human ΔF508-CFTR (Homo sapiens, UniProt P13569, DEL508-508); assay: ΔF508-CFTR corrector activity assay; format: cell-based; conditions: concentration-dependent increase in I− influx in FRT ΔF508-CFTR cells
[2] = format: physicochemical
Procedure, shortened: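 Reverse-phase HPLC retention time gave log k (capacity factor). A calibration line of log k against known logP was built from reference compounds and used to convert each test compound's log k to logP.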

ΔF508-CFTR corrector activity (in words) [1]	chromatographic logP [2]	logP difference versus bithiazole 1 (lower) ([2]; 14h compared with bithiazole CF corrector 1)	SMILES
relatively low activity	–	–	COc1ccc(NC(=O)c2cc(-c3sc(NC(=O)C(C)(C)C)nc3C)n(-c3ccc(Br)cc3)n2)cc1 [11d, 1-(4-Bromophenyl)-N-(4-methoxyphenyl)-5-(4-methyl-2-pivalamidothiazol-5-yl)-1H-pyrazole-3-carboxamide]
–	4.1	1.2 log units and ~ 1.2 log units	COc1ccc(Cl)cc1Cn1nc(-c2sc(NC(=O)C(C)(C)C)nc2C)cc1C(=O)N1CCOCC1 [14h, N-(5-(1-(5-chloro-2-methoxybenzyl)-5-(morpholine-4-carbonyl)-1H-pyrazol-3-yl)-4-methylthiazol-2-yl)pivalamide]
retains corrector activity	3.5	–	COc1ccc(Cl)cc1Cn1nc(-c2sc(NC(=O)C(C)(C)C)nc2C)cc1C(=O)NCCO [14j, 1-(5-chloro-2-methoxybenzyl)-N-(2-hydroxyethyl)-3-(4-methyl-2-pivalamidothiazol-5-yl)-1H-pyrazole-5-carboxamide]
–	> 5	–	COc1ccc(Cl)cc1Nc1nc(-c2sc(NC(=O)C(C)(C)C)nc2C)cs1 [compound 1, reference compound]
